≈ marks a conversion by molar mass, not a printed value.
These molecules were tested on Staphylococcus aureus (assay: Antibacterial activity against Staphylococcus aureus 15187 by NCCLS method).
Type: functional
Procedure, shortened: (§1)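 In vitro MIC determination by the NCCLS method against a panel of gram-positive bacteria. Two oxazolidinone reference standards were tested alongside.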

Question: Which MIC does the source give for `O=C(NC[C@H]1CN(c2ccc(N3CCN(Cc4ccc([N+](=O)[O-])o4)CC3)c(F)c2)C(=O)O1)c1ccc([N+](=O)[O-])o1` here?
Answer: 2 µg/mL (≈ 3.58 µM)

Question: `O=C(NC[C@H]1CN(c2ccc(N3CCN(Cc4ccc([N+](=O)[O-])o4)CC3)c(F)c2)C(=O)O1)c1ccc(Br)o1` was tested. Which MIC did it give?
Answer: > 16 µg/mL

Question: With `O=C(/C=C/c1ccc(F)cc1)NC[C@H]1CN(c2ccc(N3CCN(Cc4ccc([N+](=O)[O-])o4)CC3)c(F)c2)C(=O)O1` as the molecule, how does the MIC read?
Answer: > 16 µg/mL

Question: `O=C(NC[C@H]1CN(c2ccc(N3CCN(Cc4ccc([N+](=O)[O-])o4)CC3)c(F)c2)C(=O)O1)c1cc2ccccc2o1` was tested. Which MIC did it give?
Answer: > 16 µg/mL

Question: Which MIC does the source give for `O=C1O[C@@H](COc2ccon2)CN1c1ccc(N2CCN(Cc3ccc([N+](=O)[O-])o3)CC2)c(F)c1` here?
Answer: > 16 µg/mL

What follows are molecules tested on Staphylococcus aureus (assay: Antibacterial activity against Staphylococcus aureus ATCC 25923 by NCCLS method).
Type: functional
Procedure, shortened: as §1

Question: Which MIC does the source give for `O=C(NC[C@H]1CN(c2ccc(N3CCN(Cc4ccc([N+](=O)[O-])o4)CC3)c(F)c2)C(=O)O1)c1ccc([N+](=O)[O-])o1` here?
Answer: 8 µg/mL (≈ 14.3 µM)

Question: With `O=C(NC[C@H]1CN(c2ccc(N3CCN(Cc4ccc([N+](=O)[O-])o4)CC3)c(F)c2)C(=O)O1)c1ccc(Br)o1` as the molecule, how does the MIC read?
Answer: > 16 µg/mL

Question: How did the MIC turn out when `O=C(/C=C/c1ccc(F)cc1)NC[C@H]1CN(c2ccc(N3CCN(Cc4ccc([N+](=O)[O-])o4)CC3)c(F)c2)C(=O)O1` was run?
Answer: > 16 µg/mL

Question: For `O=C(NC[C@H]1CN(c2ccc(N3CCN(Cc4ccc([N+](=O)[O-])o4)CC3)c(F)c2)C(=O)O1)c1cc2ccccc2o1`, which MIC is on record?
Answer: > 16 µg/mL

Question: With `O=C1O[C@@H](COc2ccon2)CN1c1ccc(N2CCN(Cc3ccc([N+](=O)[O-])o3)CC2)c(F)c1` as the molecule, how does the MIC read?
Answer: > 16 µg/mL

Question: Which MIC does the source give for `CC(=O)NC[C@H]1CN(c2ccc(N3CCN(Cc4ccc([N+](=O)[O-])o4)CC3)c(F)c2)C(=O)O1` [RANBEZOLID] here?
Answer: 1 µg/mL (≈ 2.17 µM)

What follows are molecules tested on Staphylococcus aureus (assay: Antibacterial activity against methicillin-resistant Staphylococcus aureus 562 by NCCLS method).
Type: functional
Procedure, shortened: (§2)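 In vitro MIC determined by the NCCLS method against a panel of gram-positive bacteria. Ranbezolid and linezolid were run alongside as reference standards.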

Question: `O=C(NC[C@H]1CN(c2ccc(N3CCN(Cc4ccc([N+](=O)[O-])o4)CC3)c(F)c2)C(=O)O1)c1ccc([N+](=O)[O-])o1` was tested. Which MIC did it give?
Answer: 1 µg/mL (≈ 1.79 µM)

Question: `O=C(NC[C@H]1CN(c2ccc(N3CCN(Cc4ccc([N+](=O)[O-])o4)CC3)c(F)c2)C(=O)O1)c1ccc(Br)o1` was tested. Which MIC did it give?
Answer: > 16 µg/mL

Question: For `O=C(/C=C/c1ccc(F)cc1)NC[C@H]1CN(c2ccc(N3CCN(Cc4ccc([N+](=O)[O-])o4)CC3)c(F)c2)C(=O)O1`, which MIC is on record?
Answer: > 16 µg/mL

Question: Which MIC does the source give for `O=C(NC[C@H]1CN(c2ccc(N3CCN(Cc4ccc([N+](=O)[O-])o4)CC3)c(F)c2)C(=O)O1)c1cc2ccccc2o1` here?
Answer: > 16 µg/mL

Question: How did the MIC turn out when `O=C1O[C@@H](COc2ccon2)CN1c1ccc(N2CCN(Cc3ccc([N+](=O)[O-])o3)CC2)c(F)c1` was run?
Answer: > 16 µg/mL

Question: `CC(=O)NC[C@H]1CN(c2ccc(N3CCN(Cc4ccc([N+](=O)[O-])o4)CC3)c(F)c2)C(=O)O1` [RANBEZOLID] was tested. Which MIC did it give?
Answer: 2 µg/mL (≈ 4.33 µM)

What follows are molecules tested on Staphylococcus aureus (assay: Antibacterial activity against methicillin-resistant Staphylococcus aureus 33 by NCCLS method).
Type: functional
Procedure, shortened: as §2

Question: For `O=C(NC[C@H]1CN(c2ccc(N3CCN(Cc4ccc([N+](=O)[O-])o4)CC3)c(F)c2)C(=O)O1)c1ccc([N+](=O)[O-])o1`, which MIC is on record?
Answer: 2 µg/mL (≈ 3.58 µM)

Question: `O=C(NC[C@H]1CN(c2ccc(N3CCN(Cc4ccc([N+](=O)[O-])o4)CC3)c(F)c2)C(=O)O1)c1ccc(Br)o1` was tested. Which MIC did it give?
Answer: > 16 µg/mL

Question: For `O=C(/C=C/c1ccc(F)cc1)NC[C@H]1CN(c2ccc(N3CCN(Cc4ccc([N+](=O)[O-])o4)CC3)c(F)c2)C(=O)O1`, which MIC is on record?
Answer: > 16 µg/mL

Question: Which MIC does the source give for `O=C(NC[C@H]1CN(c2ccc(N3CCN(Cc4ccc([N+](=O)[O-])o4)CC3)c(F)c2)C(=O)O1)c1cc2ccccc2o1` here?
Answer: > 16 µg/mL

Question: Which MIC does the source give for `O=C1O[C@@H](COc2ccon2)CN1c1ccc(N2CCN(Cc3ccc([N+](=O)[O-])o3)CC2)c(F)c1` here?
Answer: > 16 µg/mL

Question: For `CC(=O)NC[C@H]1CN(c2ccc(N3CCN(Cc4ccc([N+](=O)[O-])o4)CC3)c(F)c2)C(=O)O1` [RANBEZOLID], which MIC is on record?
Answer: 2 µg/mL (≈ 4.33 µM)

The molecules below were run on Enterococcus faecalis (assay: Antibacterial activity against Enterococcus faecalis ATCC 29212 by NCCLS method).
Type: functional
Procedure, shortened: as §1

Question: How did the MIC turn out when `O=C(NC[C@H]1CN(c2ccc(N3CCN(Cc4ccc([N+](=O)[O-])o4)CC3)c(F)c2)C(=O)O1)c1ccc([N+](=O)[O-])o1` was run?
Answer: 4 µg/mL (≈ 7.16 µM)

Question: Which MIC does the source give for `O=C(NC[C@H]1CN(c2ccc(N3CCN(Cc4ccc([N+](=O)[O-])o4)CC3)c(F)c2)C(=O)O1)c1ccc(Br)o1` here?
Answer: > 16 µg/mL

Question: With `O=C(/C=C/c1ccc(F)cc1)NC[C@H]1CN(c2ccc(N3CCN(Cc4ccc([N+](=O)[O-])o4)CC3)c(F)c2)C(=O)O1` as the molecule, how does the MIC read?
Answer: > 16 µg/mL

Question: `O=C(NC[C@H]1CN(c2ccc(N3CCN(Cc4ccc([N+](=O)[O-])o4)CC3)c(F)c2)C(=O)O1)c1cc2ccccc2o1` was tested. Which MIC did it give?
Answer: > 16 µg/mL

Question: With `O=C1O[C@@H](COc2ccon2)CN1c1ccc(N2CCN(Cc3ccc([N+](=O)[O-])o3)CC2)c(F)c1` as the molecule, how does the MIC read?
Answer: > 16 µg/mL

Question: How did the MIC turn out when `CC(=O)NC[C@H]1CN(c2ccc(N3CCN(Cc4ccc([N+](=O)[O-])o4)CC3)c(F)c2)C(=O)O1` [RANBEZOLID] was run?
Answer: 2 µg/mL (≈ 4.33 µM)

What follows are molecules tested on Enterococcus faecium (assay: Antibacterial activity against vancomycin-resistant Enterococcus faecium 6A by NCCLS method).
Type: functional
Procedure, shortened: as §2

Question: With `O=C(NC[C@H]1CN(c2ccc(N3CCN(Cc4ccc([N+](=O)[O-])o4)CC3)c(F)c2)C(=O)O1)c1ccc([N+](=O)[O-])o1` as the molecule, how does the MIC read?
Answer: > 8 µg/mL

Question: How did the MIC turn out when `O=C(NC[C@H]1CN(c2ccc(N3CCN(Cc4ccc([N+](=O)[O-])o4)CC3)c(F)c2)C(=O)O1)c1ccc(Br)o1` was run?
Answer: > 16 µg/mL

Question: With `O=C(/C=C/c1ccc(F)cc1)NC[C@H]1CN(c2ccc(N3CCN(Cc4ccc([N+](=O)[O-])o4)CC3)c(F)c2)C(=O)O1` as the molecule, how does the MIC read?
Answer: > 16 µg/mL

Question: Which MIC does the source give for `O=C(NC[C@H]1CN(c2ccc(N3CCN(Cc4ccc([N+](=O)[O-])o4)CC3)c(F)c2)C(=O)O1)c1cc2ccccc2o1` here?
Answer: > 16 µg/mL

Question: With `O=C1O[C@@H](COc2ccon2)CN1c1ccc(N2CCN(Cc3ccc([N+](=O)[O-])o3)CC2)c(F)c1` as the molecule, how does the MIC read?
Answer: > 16 µg/mL

Question: How did the MIC turn out when `CC(=O)NC[C@H]1CN(c2ccc(N3CCOCC3)c(F)c2)C(=O)O1` [LINEZOLID] was run?
Answer: 2 µg/mL (≈ 5.93 µM)

Question: Which MIC does the source give for `CC(=O)NC[C@H]1CN(c2ccc(N3CCN(Cc4ccc([N+](=O)[O-])o4)CC3)c(F)c2)C(=O)O1` [RANBEZOLID] here?
Answer: 2 µg/mL (≈ 4.33 µM)

Each molecule was assayed on Streptococcus pyogenes (assay: Antibacterial activity against Streptococcus pyogenes ATCC 19615 by NCCLS method).
Type: functional
Procedure, shortened: as §1

Question: `O=C(NC[C@H]1CN(c2ccc(N3CCN(Cc4ccc([N+](=O)[O-])o4)CC3)c(F)c2)C(=O)O1)c1ccc([N+](=O)[O-])o1` was tested. Which MIC did it give?
Answer: > 8 µg/mL

Question: How did the MIC turn out when `O=C(NC[C@H]1CN(c2ccc(N3CCN(Cc4ccc([N+](=O)[O-])o4)CC3)c(F)c2)C(=O)O1)c1ccc(Br)o1` was run?
Answer: > 16 µg/mL

Question: With `O=C(/C=C/c1ccc(F)cc1)NC[C@H]1CN(c2ccc(N3CCN(Cc4ccc([N+](=O)[O-])o4)CC3)c(F)c2)C(=O)O1` as the molecule, how does the MIC read?
Answer: > 16 µg/mL

Question: Which MIC does the source give for `O=C(NC[C@H]1CN(c2ccc(N3CCN(Cc4ccc([N+](=O)[O-])o4)CC3)c(F)c2)C(=O)O1)c1cc2ccccc2o1` here?
Answer: > 16 µg/mL

Question: Which MIC does the source give for `O=C1O[C@@H](COc2ccon2)CN1c1ccc(N2CCN(Cc3ccc([N+](=O)[O-])o3)CC2)c(F)c1` here?
Answer: > 16 µg/mL

Question: With `CC(=O)NC[C@H]1CN(c2ccc(N3CCOCC3)c(F)c2)C(=O)O1` [LINEZOLID] as the molecule, how does the MIC read?
Answer: 2 µg/mL (≈ 5.93 µM)

Question: How did the MIC turn out when `CC(=O)NC[C@H]1CN(c2ccc(N3CCN(Cc4ccc([N+](=O)[O-])o4)CC3)c(F)c2)C(=O)O1` [RANBEZOLID] was run?
Answer: 0.125 µg/mL (≈ 0.271 µM)

Each molecule was assayed on Streptococcus pneumoniae (assay: Antibacterial activity against Streptococcus pneumoniae ATCC 6303 by NCCLS method).
Type: functional
Procedure, shortened: as §1

Question: Which MIC does the source give for `O=C(NC[C@H]1CN(c2ccc(N3CCN(Cc4ccc([N+](=O)[O-])o4)CC3)c(F)c2)C(=O)O1)c1ccc([N+](=O)[O-])o1` here?
Answer: 8 µg/mL (≈ 14.3 µM)

Question: How did the MIC turn out when `O=C(NC[C@H]1CN(c2ccc(N3CCN(Cc4ccc([N+](=O)[O-])o4)CC3)c(F)c2)C(=O)O1)c1ccc(Br)o1` was run?
Answer: > 16 µg/mL

Question: How did the MIC turn out when `O=C(/C=C/c1ccc(F)cc1)NC[C@H]1CN(c2ccc(N3CCN(Cc4ccc([N+](=O)[O-])o4)CC3)c(F)c2)C(=O)O1` was run?
Answer: > 16 µg/mL

Question: Which MIC does the source give for `O=C(NC[C@H]1CN(c2ccc(N3CCN(Cc4ccc([N+](=O)[O-])o4)CC3)c(F)c2)C(=O)O1)c1cc2ccccc2o1` here?
Answer: > 16 µg/mL

Question: With `O=C1O[C@@H](COc2ccon2)CN1c1ccc(N2CCN(Cc3ccc([N+](=O)[O-])o3)CC2)c(F)c1` as the molecule, how does the MIC read?
Answer: > 16 µg/mL

Question: For `CC(=O)NC[C@H]1CN(c2ccc(N3CCN(Cc4ccc([N+](=O)[O-])o4)CC3)c(F)c2)C(=O)O1` [RANBEZOLID], which MIC is on record?
Answer: 0.125 µg/mL (≈ 0.271 µM)
